# Results reported in the RNAGym collection of RNA variant scans (doi:10.1038/s41586-018-0170-7).
# B1: tRNA (parent)
# chain: GUUCCGUUGGCGUAAUGGUAACGCGUCUCCCUCCUAAGGAGAAGACUGCGGGUUCGAGUCCCGUACGGAACG
# Variants of: B1
# Assay: yeast fitness, log relative to wild type (ln ratio); higher = fitter; tRNA-Arg(CCU), competitive growth, 37 C, 1 M NaCl
# Procedure, shortened: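 BY4742 cells without the chromosomal tRNA-Arg(CCU) gene carried a combinatorial variant library on a HIS3 centromeric plasmid, from two independent transformations. After 4 generations in SC-HIS at 30 °C, pools spent ~6.5 generations (~26.5 h) in SC-HIS 1M NaCl at 37 °C, giving three outputs per input, and 125 bp paired-end Illumina reads counted the variants. Fitness is the natural log of each genotype's generations over the wild type's, with generations taken as OD-scaled log2 output/input frequency weighted by inverse variance across replicates.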
row,Variant,yeast fitness (ln)
1,U2C G6A C27U C66U C71U,-0.161
2,G1A U2C G6A C27U A43C C46U A69G A70U,-0.132
3,U2G G6U C27U A43C C46U C66U A70G,-0.311
4,G1A U2G G6A C27U C46U A70U C71U,-0.15
5,G1A U2C C66U C71U,-0.189
6,G1A G6U C27U A43C C66U A69G A70U,-0.469
7,G1A U2C C66U A70U C71U,-0.106
8,G1A U2G C27U C66U A70G,-0.194
9,G1A U2G G6U A69G A70U C71U,-0.255
10,G1A U2C C71U,-0.00448
11,U2G G6U C27U A43C A70G C71U,-0.329
12,U2C G6U C27U A43C C66A C71U,-0.176
13,U2G G6U C27U,-0.0917
14,U2G A43C C46U C66U A69G A70U C71U,-0.413
15,G1A U2G G6A A70U,-0.0829
16,G6A C27U C46U C66A A70U,-0.102
17,G1A U2G G6U C66A A70U C71U,-0.0122
18,G1A U2C C46U C66A A70U C71U,-0.0833
19,C27U C66U A69G A70G C71U,-0.262
20,U2C A43C C46U C66A A70U,-0.0333
21,U2G G6U C66A A70G C71U,-0.249
22,G1A U2C G6A C27U A43C C66U A70G C71U,-0.0683
23,G1A U2G C27U A43C C46U C66A C71U,-0.254
24,C66A A69G A70U,-0.0115

row,Variant,yeast fitness (ln)
1,G1A U2G G6U A43C C46U C66A A70G C71U,-0.153
2,G1A U2G C27U C66A A70U C71U,-0.243
3,G6A A43C C46U C66U A69G A70U C71U,-0.233
4,G6A C27U C46U C66A A70U C71U,-0.234
5,G1A U2C C46U C66U A70G,-0.129
6,G1A G6A C27U A43C C46U C66U A69G A70U C71U,-0.477
7,U2G C27U A43C A69G C71U,-0.318
8,U2C G6A C27U C46U C66A C71U,-0.101
9,U2G G6A A43C C66U C71U,-0.388
10,G1A U2C C66A A70U,-0.0191
11,G1A U2G G6U A43C C46U C66U A69G A70G,-0.365
12,A43C A69G A70U C71U,-0.337
13,U2G C27U A43C C66U A69G A70G,-0.348
14,U2C G6U C27U C66A,-0.24
15,U2C G6U C27U C66U,-0.0859
16,G1A U2C A43C C46U C66A A70G C71U,-0.0667
17,U2G G6U C27U C66A A70G,-0.243
18,U2G G6A A70G,-0.114
19,G6U C27U A43C C66A,-0.0198
20,G1A U2C C27U C46U,-0.00588
21,U2G C27U A43C C46U C71U,-0.0621
22,G1A G6A C27U C46U C66U A70G,-0.236
23,G1A G6A C27U C46U C66U A70U,-0.198
24,U2C G6U C27U A43C C46U A70U C71U,-0.182

row,Variant,yeast fitness (ln)
1,G1A U2C C27U A43C C66A A70U C71U,-0.331
2,U2G G6U A43C C46U A70U C71U,-0.168
3,G1A U2G C66U A69G A70G,-0.243
4,U2G G6A C66A,-0.111
5,G6A C27U A69G A70U,-0.243
6,G1A G6A C27U A43C C46U,-0.233
7,G1A A43C C46U C66U,-0.151
8,U2G G6U C27U C46U C66U A69G C71U,-0.527
9,U2G G6U C27U A43C C66A A69G A70U,-0.315
10,G1A G6A C46U C66U A69G A70G,-0.136
11,U2G C27U C66U,-0.0998
12,A43C C46U A69G A70U,-0.133
13,G1A U2C G6A A43C C66U A69G A70G,-0.309
14,U2G G6U C27U A43C C46U A69G A70G C71U,-0.33
15,G1A U2G G6A C27U A43C C46U,-0.242
16,G1A U2C G6A A43C C66U A70U C71U,-0.301
17,G1A G6A C27U C46U A70G,-0.208
18,G1A C27U A43C C46U C66U A70U,-0.173
19,G1A U2G A43C C66U A70U,-0.185
20,G6A C27U C66A A70U,-0.107
21,G1A G6U C27U A43C A70U,-0.331
22,U2C G6U C27U C46U C66U C71U,-0.183
23,C27U C66U A70U C71U,-0.276
24,G1A U2G A43C C66U A69G A70U,-0.287

row,Variant,yeast fitness (ln)
1,G1A G6A C66U A70U,-0.0527
2,G6A A43C A70U C71U,-0.266
3,G6U C27U A43C C46U C71U,-0.254
4,G1A U2C G6U C27U C46U A69G A70U C71U,-0.392
5,G1A C27U A43C C66A A70U,-0.136
6,U2C G6U C27U C46U C66A A69G A70G C71U,-0.0348
7,G1A G6U C27U C46U C66U,-0.313
8,G6A C46U C66A C71U,-0.349
9,G1A U2G G6U A43C C66U A69G A70G C71U,-0.368
10,U2G A43C A69G A70U C71U,-0.382
11,G6A A70U,-0.0535
12,G6U C27U A43C A69G A70U C71U,-0.462
13,U2G A43C C71U,-0.102
14,G1A U2C C27U A69G A70G C71U,-0.0512
15,U2G C46U C66U A69G C71U,-0.209
16,G6A C27U A43C C46U C66A A69G A70G C71U,-0.292
17,U2C G6A A43C C66U,-0.121
18,A43C C66U A70G,-0.0981
19,G1A U2G G6A C46U C66U A70G C71U,-0.517
20,G1A U2C G6A C46U A69G A70G C71U,-0.0541
21,G1A A43C A69G A70U,-0.257
22,G1A U2G G6A C27U C46U C66U C71U,-0.196
23,C27U A43C C66A A69G A70U C71U,-0.513
24,U2G G6A C27U C46U C66U A69G A70G C71U,-0.216

row,Variant,yeast fitness (ln)
1,U2G G6U C66U,-0.0894
2,U2G G6A C27U A43C C46U C66U A70G C71U,-0.194
3,U2G C27U C46U A69G C71U,-0.112
4,G1A A43C C46U C66U A70G C71U,-0.192
5,U2C G6A C46U A70U C71U,-0.0461
6,U2G A43C C46U A69G C71U,-0.107
7,G6A C27U C66U A70U C71U,-0.312
8,U2G G6A A43C C66U A70U C71U,-0.49
9,U2C G6A C27U A70G C71U,-0.282
10,G1A G6A A70U C71U,-0.153
11,A43C C46U C66U A69G,-0.172
12,G1A U2G C46U A69G C71U,-0.0958
13,G1A U2C C27U A43C A70G,-0.0774
14,U2C G6A A43C A69G A70U C71U,-0.279
15,G1A U2C G6U C46U C66A A70G,-0.0166
16,G1A U2C C27U A43C C46U C71U,-0.178
17,G1A G6A C27U A69G A70G C71U,-0.344
18,U2G G6A A43C C66U A69G A70U C71U,-0.407
19,G6A C27U C46U C66U,-0.0122
20,U2C G6A C66U A69G C71U,-0.225
21,U2G G6U C27U A43C A69G A70U C71U,-0.484
22,G1A A43C C46U C66U A70U C71U,-0.323
23,U2G C27U C46U A69G,-0.0724
24,U2C G6A A43C C46U A70G C71U,-0.112

row,Variant,yeast fitness (ln)
1,C27U A43C C46U A69G A70G,-0.0876
2,G1A U2C G6U C27U A43C C46U C66U A69G A70G,-0.279
3,G1A U2C G6U C46U A70G,-0.239
4,G1A U2G C27U A43C C46U A69G,-0.212
5,U2G G6U C66U A69G A70G C71U,-0.235
6,G1A U2G C46U C66U A70U,-0.0831
7,G1A U2G G6U A43C A69G A70U C71U,-0.428
8,G1A U2G C27U C46U C66U A69G A70G,-0.231
9,G6U C27U C66A A69G,-0.0157
10,G1A A43C C46U C66A A70U C71U,-0.189
11,G1A G6U A43C C46U C71U,-0.174
12,G1A G6A C27U C46U C66A A70U C71U,-0.228
13,C27U A43C C46U A69G C71U,-0.207
14,U2C C46U C66U A69G A70U C71U,-0.359
15,G6A C46U C66U,0.00319
16,G6A C46U C66A A69G A70G,-0.148
17,G6A C46U C66A A69G A70U,-0.178
18,U2G G6A A43C C66U A70G C71U,-0.186
19,G1A U2G A43C C66U A70U C71U,-0.333
20,G6U A43C C46U C66A C71U,-0.0527
21,G1A C46U A70U C71U,-0.0276
22,G1A U2G G6A A43C C46U A69G A70G,-0.292
23,G6A C66U A69G C71U,-0.085
24,G6A A43C C46U C66A A70U,-0.119

row,Variant,yeast fitness (ln)
1,G1A U2C G6A C66U A70U,-0.0837
2,G6U C46U C66U A70G,-0.153
3,G1A U2G C27U A43C C66U A69G A70U C71U,-0.332
4,G1A G6U A43C C46U C66A A69G A70G,-0.258
5,G1A G6A A43C C46U A69G A70U,-0.283
6,C27U C46U C66U A70G,-0.315
7,U2C C27U C66U A70G,-0.0659
8,U2G G6U A43C C46U A69G A70G,-0.183
9,U2C G6A C46U A70G C71U,-0.0308
10,G1A U2C C27U C46U C66U A69G A70U,-0.184
11,C27U C66U A69G,-0.241
12,U2C C66A A70G,-0.11
13,U2C G6A C27U C46U,-0.0382
14,U2C G6U C27U A43C C46U A69G A70G,-0.227
15,G6U C27U C46U C66A A70U,-0.084
16,U2G A69G A70U,-0.00206
17,U2C G6A A43C A69G A70U,-0.0661
18,G1A C27U C46U,-0.0938
19,U2C C27U A43C C71U,-0.0796
20,A43C,0.000879
21,G1A U2G G6U C27U A69G C71U,-0.274
22,U2G G6U C27U C46U C66U A69G,-0.258
23,A43C A70G C71U,-0.164
